From ChEMBL document CHEMBL1165857, “Novel 3-alkanoyl/aroyl/heteroaroyl-2H-chromene-2-thiones: synthesis and evaluation of their antioxidant activities” (Eur J Med Chem, 2010) come the findings set out here.

Each structure is given as a SMILES string. Converted amounts (≈) assume the structure as drawn.

The subject of test [1] is Radical scavenging activity. In words: Antioxidant activity assessed as DPPH radical scavenging activity. The format is functional. In short, it runs like this:
(§1)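 DPPH (100 μM) in absolute methanol, compounds at 0–1000 μg/mL, in triplicate. After 30 min in the dark at room temperature, absorbance read at 515 nm against a blank. Percent decoloration taken relative to a methanol-treated control with DPPH and no sample; IC50 calculated in μg/mL.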

Test [2] is described as follows: Antioxidant activity assessed as inhibition of glutathione-induced curcumin depletion at 10 ug/ml. The format is functional. In a few lines: (§2)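 Reaction solution: 20 μM curcumin and 15 mM GSH in 60% methanol, with sample at 10 μg/mL. Control had no sample. Solutions were γ-irradiated to generate GS• radicals; doses up to 250 Gy, with PI reported at 100 Gy. Curcumin depletion followed by absorbance at 425 nm against a blank. Protective index (%) derived from depletion with versus without sample.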

Test [3] in a line: DPPH radical scavenging activity assessed as ascorbic acid equivalent antioxidant capacity. The format is functional. In a few lines: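 DPPH IC50 determined as above (100 μM DPPH in methanol, 30 min dark, room temperature, 515 nm). AEAC in mg ascorbic acid/g sample calculated as IC50(ascorbate)/IC50(sample) × 1000.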
The nature of test [4]: Protective index against GS radical-induced curcumin depletion at 10 ug/ml irradiated at 100 Gy. In a few lines: as §2
Test [5] deals with Radical scavenging activity. In words: Antioxidant activity assessed as DPPH radical scavenging activity at 250 ug/ml. The format is functional. In short, it runs like this:
as §1

Consider `Cc1ccc(C(=O)c2cc3ccccc3oc2=S)cc1`, for which the IC50 in test [1] was found to be 551.57 µg/mL (≈ 1970 µM).

As for `COc1ccc(C(=O)c2cc3cc(Br)ccc3oc2=S)cc1`, the IC50 in test [1] came to 1112.83 µg/mL (≈ 2970 µM).

For the molecule `CC(=O)c1cc2ccccc2oc1=S`, the IC50 in test [1] amounted to 35.01 µg/mL (≈ 171 µM). Also, the INH in test [2] is 3.27 µM. In addition, the Activity in test [3] turned out to be 111 mg/g. In test [4], this molecule registered a PI of 45.8%.

In the case of `COc1cccc2cc(C(=O)c3ccc(C)cc3)c(=S)oc12`, in test [1], the IC50 turned out to be 233.71 µg/mL (≈ 753 µM). For the same molecule, in test [3], the Activity is 16.4 mg/g. The same molecule showed a PI in test [4] of 3.65%.

Turning to `COc1ccc(C(=O)c2cc3ccccc3oc2=S)cc1`, in test [1], the IC50 worked out at 1579.25 µg/mL (≈ 5330 µM). The Activity in test [5] amounted to 6.41%.

Consider `COc1ccc(C(=O)c2cc3cccc(OC)c3oc2=S)cc1`, for which, in test [1], the IC50 worked out at 603.43 µg/mL (≈ 1850 µM).

Take `O=C(c1ccc(Cl)cc1)c1cc2cc(Br)ccc2oc1=S`: the IC50 in test [1] turned out to be 850.41 µg/mL (≈ 2240 µM).

Take `O=C(c1ccc(Cl)cc1)c1cc2ccccc2oc1=S`: the IC50 in test [1] was 537.58 µg/mL (≈ 1790 µM).

`COc1cccc2cc(C(=O)c3cccs3)c(=S)oc12`: the IC50 in test [1] was found to be 31.2 µg/mL (≈ 103 µM). Further, the INH in test [2] worked out at 2.41 µM. For the same molecule, the Activity in test [3] worked out at 121 mg/g. Moreover, the PI in test [4] was 56.9%.

As to `COc1cccc2cc(C(=O)c3ccc(Cl)cc3)c(=S)oc12`, the IC50 in test [1] is 95.57 µg/mL (≈ 289 µM). Further, the Activity in test [3] was 40 mg/g. The same molecule displayed a PI in test [4] of 25.2%.

As for `COc1cccc2cc(C(=O)c3ccccc3)c(=S)oc12`, the IC50 in test [1] is 98.72 µg/mL (≈ 333 µM). Also, the Activity in test [3] was determined as 38.7 mg/g. The molecule further yielded a PI in test [4] of 10.9%.

For `COc1cccc2cc(C(C)=O)c(=S)oc12`, the IC50 in test [1] came out at 358.67 µg/mL (≈ 1530 µM).
